Measurements published in ChEMBL document CHEMBL4819122, “Novel 4-(piperazin-1-yl)quinolin-2(1H)-one bearing thiazoles with antiproliferative activity through VEGFR-2-TK inhibition” (Bioorg Med Chem, 2021).
The source made the active and inactive calls. No cut-off for these calls is given here.

Columns and labels:
UACC-257 = test: Cytotoxicity against human UACC-257 assessed as growth inhibition at 10 uM by NCI protocol relative to control; format: functional; settings: read-out: GI
In short: (§1)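 Run by the NCI under its standard protocol: one dose of 10 μM against a sixty-line panel from nine human tumour tissues. Result given as percent growth inhibition of treated cells relative to untreated cells.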

HT-29 = test: Cytotoxicity against human HT29 assessed as growth inhibition at 10 uM by NCI protocol relative to control; format: functional; settings: read-out: GI
In short: (§2)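 Run by NCI as a single-dose screen at 10 μM across the sixty-cell-line panel, which covers nine human tumour tissue types. The read-out is percent growth inhibition of treated cells relative to untreated cells.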

IGROV-1 = test: Cytotoxicity against human IGROVI assessed as growth inhibition at 10 uM by NCI protocol relative to control; format: functional; settings: read-out: GI; in short: as §2
MDA-MB-435 = test: Cytotoxicity against human MDA-MB-435 assessed as growth inhibition at 10 uM by NCI protocol relative to control; format: functional, cell-based; in short: as §2
DU-145 = test: Cytotoxicity against human DU-145 assessed as growth inhibition at 10 uM by NCI protocol relative to control; format: functional; settings: read-out: GI; in short: as §2
ACHN = test: Cytotoxicity against human ACHN assessed as growth inhibition at 10 uM by NCI protocol relative to control; format: functional; settings: read-out: GI; in short: as §2
SW-620 = test: Cytotoxicity against human SW-620 assessed as growth inhibition at 10 uM by NCI protocol relative to control; format: functional; settings: read-out: GI; in short: as §1
SK-OV-3 = test: Cytotoxicity against human SK-OV-3 assessed as growth inhibition at 10 uM by NCI protocol relative to control; format: functional; settings: read-out: GI; in short: as §2
SF-539 = test: Cytotoxicity against human […] assessed as growth inhibition at 10 uM by NCI protocol relative to control; format: functional; settings: read-out: GI; in short: as §2
BT-549 = test: Cytotoxicity against human BT-549 assessed as growth inhibition at 10 uM by NCI protocol relative to control; format: functional; settings: read-out: GI; in short: as §2
CAKI-1 = test: Cytotoxicity against human Caki1 assessed as growth inhibition at 10 uM by NCI protocol relative to control; format: functional; settings: read-out: GI; in short: as §2
OVCAR-8 = test: Cytotoxicity against human OVCAR-8 assessed as growth inhibition at 10 uM by NCI protocol relative to control; format: functional; settings: read-out: GI; in short: as §2
UO-31 = test: Cytotoxicity against human UO31 assessed as growth inhibition at 10 uM by NCI protocol relative to control; format: functional; settings: read-out: GI; in short: as §1
HCC 2998 = test: Cytotoxicity against human HCC-2998 assessed as growth inhibition at 10 uM by NCI protocol relative to control; format: functional; settings: read-out: GI; in short: as §2
U-251 = test: Cytotoxicity against human U251 assessed as growth inhibition at 10 uM by NCI protocol relative to control; format: functional; settings: read-out: GI; in short: as §1
HOP-92 = test: Cytotoxicity against human HOP-92 assessed as growth inhibition at 10 uM by NCI protocol relative to control; format: functional; in short: as §2
MDA-MB-468 = test: Cytotoxicity against human MDA-MB-468 assessed as growth inhibition at 10 uM by NCI protocol relative to control; format: functional; settings: read-out: GI; in short: as §2
T47D [1] = test: Cytotoxicity against human T47D cells assessed as reduction in cell viability after 3 hrs by MTT assay
NCI-H322M = test: Cytotoxicity against human NCI-H322M assessed as growth inhibition at 10 uM by NCI protocol relative to control; format: functional; settings: read-out: GI; in short: as §2
MCF7 = test: Cytotoxicity against human MCF7 assessed as growth inhibition at 10 uM by NCI protocol relative to control; format: functional; settings: read-out: GI; in short: as §2
M14 = test: Cytotoxicity against human M14 assessed as growth inhibition at 10 uM by NCI protocol relative to control; format: functional; settings: read-out: GI; in short: as §2
Malme-3M = test: Cytotoxicity against human MALME-3M assessed as growth inhibition at 10 uM by NCI protocol relative to control; format: functional; settings: read-out: GI; in short: as §2
RXF 393 = test: Cytotoxicity against human RXF 393 assessed as growth inhibition at 10 uM by NCI protocol relative to control; format: functional; settings: read-out: GI; in short: as §2
SK-MEL-2 = test: Cytotoxicity against human SK-MEL-2 assessed as growth inhibition at 10 uM by NCI protocol relative to control; format: functional; settings: read-out: GI; in short: as §2
NCI-H522 = test: Cytotoxicity against human NCI-H522 assessed as growth inhibition at 10 uM by NCI protocol relative to control; format: functional; settings: read-out: GI; in short: as §2
UACC-62 = test: Cytotoxicity against human UACC-62 assessed as growth inhibition at 10 uM by NCI protocol relative to control; format: functional; settings: read-out: GI; in short: as §1
SF-295 = test: Cytotoxicity against human SF-295 assessed as growth inhibition at 10 uM by NCI protocol relative to control; format: functional; settings: read-out: GI; in short: as §2
SF-268 = test: Cytotoxicity against human SF-268 assessed as growth inhibition at 10 uM by NCI protocol relative to control; format: functional; settings: read-out: GI; in short: as §2
A549 = test: Cytotoxicity against human A549 assessed as growth inhibition at 10 uM by NCI protocol relative to control; format: functional; settings: read-out: GI; in short: as §2
SNB-19 = test: Cytotoxicity against human SNB-19 assessed as growth inhibition at 10 uM by NCI protocol relative to control; format: functional; settings: read-out: GI; in short: as §1
EKVX = test: Cytotoxicity against human EKVX assessed as growth inhibition at 10 uM by NCI protocol relative to control; format: functional; settings: read-out: GI; in short: as §2
NCI-H23 = test: Cytotoxicity against human NCI-H23 assessed as growth inhibition at 10 uM by NCI protocol relative to control; format: functional; settings: read-out: GI; in short: as §2
MDA-MB-231 = test: Cytotoxicity against human MDA-MB-231 assessed as growth inhibition at 10 uM by NCI protocol relative to control; format: functional; settings: read-out: GI; in short: as §2
HCT-15 = test: Cytotoxicity against human HCT-15 assessed as growth inhibition at 10 uM by NCI protocol relative to control; format: functional; settings: read-out: GI; in short: as §2
COLO 205 = test: Cytotoxicity against human COLO 205 assessed as growth inhibition at 10 uM by NCI protocol relative to control; format: functional; settings: read-out: GI; in short: as §2
SNB-75 = test: Cytotoxicity against human SNB-75 assessed as growth inhibition at 10 uM by NCI protocol relative to control; format: functional; settings: read-out: GI; in short: as §1
KM12 = test: Cytotoxicity against human KM12 assessed as growth inhibition at 10 uM by NCI protocol relative to control; format: functional; settings: read-out: GI; in short: as §2
OVCAR-3 = test: Cytotoxicity against human OVCAR-3 assessed as growth inhibition at 10 uM by NCI protocol relative to control; format: functional; settings: read-out: GI; in short: as §2
A498 = test: Cytotoxicity against human A498 assessed as growth inhibition at 10 uM by NCI protocol relative to control; format: functional; settings: read-out: GI; in short: as §2
T47D [2] = test: Cytotoxicity against human T-47D assessed as growth inhibition at 10 uM by NCI protocol relative to control; format: functional; settings: read-out: GI; in short: as §1
HL-60 = test: Cytotoxicity against human HL60 assessed as growth inhibition at 10 uM by NCI protocol relative to control; format: functional; settings: read-out: GI; in short: as §2
NCI/ADR-RES = test: Cytotoxicity against human NCl/ADR-RES assessed as growth inhibition at 10 uM by NCI protocol relative to control; format: functional; settings: read-out: GI; in short: as §2
SK-MEL-28 = test: Cytotoxicity against human SK-MEL-28 assessed as growth inhibition at 10 uM by NCI protocol relative to control; format: functional; settings: read-out: GI; in short: as §2

O=C(CN1CCN(c2cc(=O)n(-c3ccccc3)c3ccccc23)CC1)Nc1nc(-c2ccccc2)cs1
inhibition of growth at 10 µM (UACC-257): 51.5%
inhibition of growth at 10 µM (HT-29): 27%
inhibition of growth at 10 µM (IGROV-1): 32.5%
growth inhibition (GI) (MDA-MB-435): inactive
inhibition of growth at 10 µM (DU-145): 27.3%
inhibition of growth at 10 µM (ACHN): 36.2%
inhibition of growth at 10 µM (SW-620): 31.4%
inhibition of growth at 10 µM (SK-OV-3): 29.2%
inhibition of growth at 10 µM (SF-539): 22.9%
inhibition of growth at 10 µM (BT-549): 33%
inhibition of growth at 10 µM (CAKI-1): 38.6%
inhibition of growth at 10 µM (OVCAR-8): 30.2%
inhibition of growth at 10 µM (UO-31): 58.4%
inhibition of growth at 10 µM (HCC 2998): 18.2%
inhibition of growth at 10 µM (U-251): 40.8%
growth inhibition (GI) (HOP-92): inactive
inhibition of growth at 10 µM (MDA-MB-468): 86.7%
IC50 (T47D [1]): 10.3 µM
inhibition of growth at 10 µM (NCI-H322M): 10.6%
inhibition of growth at 10 µM (MCF7): 72.4%
inhibition of growth at 10 µM (M14): 26.6%
inhibition of growth at 10 µM (Malme-3M): 30.3%
inhibition of growth at 10 µM (RXF 393): 23.1%
inhibition of growth at 10 µM (SK-MEL-2): 11.1%
inhibition of growth at 10 µM (NCI-H522): 33.5%
inhibition of growth at 10 µM (UACC-62): 36.1%
inhibition of growth at 10 µM (SF-295): 33.3%
inhibition of growth at 10 µM (SF-268): 20.8%
inhibition of growth at 10 µM (A549): 43.8%
inhibition of growth at 10 µM (SNB-19): 14.8%
inhibition of growth at 10 µM (EKVX): 54.5%
inhibition of growth at 10 µM (NCI-H23): 39.2%
inhibition of growth at 10 µM (MDA-MB-231): 37.5%
inhibition of growth at 10 µM (HCT-15): 74.8%
inhibition of growth at 10 µM (COLO 205): 39.9%
inhibition of growth at 10 µM (SNB-75): 28.4%
inhibition of growth at 10 µM (KM12): 37%
inhibition of growth at 10 µM (OVCAR-3): 27.5%
inhibition of growth at 10 µM (A498): 33.8%
inhibition of growth at 10 µM (T47D [2]): 83.4%
inhibition of growth at 10 µM (HL-60): 62.9%
inhibition of growth at 10 µM (NCI/ADR-RES): 37.3%
inhibition of growth at 10 µM (SK-MEL-28): 28.8%
